Screens (PubChem BioAssay)
Hits are enriched below; roughly 4.6% of the tested compounds scored in any of these assays.
M18AAP inhibitor – PfM18AAP inhibitors, malaria aminopeptidase, primary screen, biochemical, QFRET, recombinant enzyme; M18 aspartyl aminopeptidase (Plasmodium falciparum 3D7); H-Glu-NHMec fluorogenic cleavage; inhibition, % at 7.35 µM; actives 1.2% (n = 290,000); AID 1822, 2009;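 active means inhibition above the campaign mean inhibition over all tested compounds plus 3 SD, cut at about 28% in these data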;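 further: 0% = plate median of test compound wells and 100% = 2 mM ZnCl2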
Rtt109 Vps75 – inhibitors of C. albicans Rtt109/Vps75 HAT, primary screen, biochemical, ThioGlo CoA-SH fluorescence, plate reader; Histone acetyltransferase RTT109 (Candida albicans (strain SC5314 / ATCC MYA-2876)), …; purified Rtt109/Vps75, 4 h; inhibition, % at 34.9 µM; actives 0.16% (n = 330,000); AID 540336, 2011;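 active means inhibition of at least 50% in every replicate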
UCH37 inh – inhibitors of human UCH37 deubiquitinase, primary screen, biochemical, Ub-AMC cleavage, fluorescence | inhibition, % (concentration not given with the values) | actives 0.33% (n = 330,000) | Ubiquitin carboxyl-terminal hydrolase isozyme L5 (Homo sapiens), Q9Y5K5 | purified proteasome/UCH37;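 active means mean inhibition over replicate wells above about 20%, limit read from the data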;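 further: 0% = compound-free wells with enzyme and 100% = wells lacking proteasome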
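system = Proteasome-associated human UCH37 deubiquitinase | amount = 0.15 nM proteasome as dispensed | medium = pH 7.4 Tris-HCl (50 mM) with ovalbumin, ATP-MgCl2, DTT | incubation = 30 min preincubation with enzyme, 25 min cleavage at room temperature | detection = AMC fluorescence 355/460 nm | read-out basis = percent inhibition | controls = no-proteasome and no-compound wells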
ALR inh – inhibitors of human ALR sulfhydryl oxidase, primary screen, biochemical, H2O2 detection, HRP-luminol luminescence, single point. FAD-linked sulfhydryl oxidase ALR (Homo sapiens), P55789. purified ALR, DTT oxidation. inhibition, % (concentration not given with the values). actives 3.8% (n = 290,000);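 active means mean replicate inhibition above about 79%, with every replicate also reaching it, limit read from the data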
Target sequence (P55789 whole entry, looked up): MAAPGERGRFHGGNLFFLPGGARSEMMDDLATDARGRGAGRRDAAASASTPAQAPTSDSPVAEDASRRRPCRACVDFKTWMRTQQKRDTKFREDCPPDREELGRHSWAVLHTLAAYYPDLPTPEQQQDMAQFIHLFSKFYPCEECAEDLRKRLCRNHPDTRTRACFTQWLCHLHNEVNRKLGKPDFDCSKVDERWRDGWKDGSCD
HDAC3 inhib – HDAC3 deacetylase inhibitors, primary screen, biochemical, fluorescence, cell-free homogeneous | inhibition, % at 8.3 µM | recombinant HDAC3, fluorogenic peptide/trypsin coupled | Histone deacetylase 3 (Homo sapiens), O15379 | actives 0.15% (n = 320,000); in the data active means inhibition above about 26%, passing the limit was not always enough
Target sequence (O15379 whole entry, looked up): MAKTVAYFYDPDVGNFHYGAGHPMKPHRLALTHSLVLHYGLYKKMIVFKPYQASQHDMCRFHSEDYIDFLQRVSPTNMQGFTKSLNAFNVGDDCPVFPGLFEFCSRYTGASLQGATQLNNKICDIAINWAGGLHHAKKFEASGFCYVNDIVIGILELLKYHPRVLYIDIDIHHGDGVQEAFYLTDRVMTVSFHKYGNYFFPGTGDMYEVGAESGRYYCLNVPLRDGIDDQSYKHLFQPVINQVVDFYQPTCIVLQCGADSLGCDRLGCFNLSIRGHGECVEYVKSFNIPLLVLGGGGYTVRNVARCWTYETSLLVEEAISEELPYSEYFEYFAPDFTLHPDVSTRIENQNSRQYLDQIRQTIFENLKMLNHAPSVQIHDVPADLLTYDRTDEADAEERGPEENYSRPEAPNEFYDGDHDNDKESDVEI
FAS-TE inh – FAS thioesterase domain inhibitors, primary screen, biochemical, fluorescence intensity, uHTS. recombinant FAS-TE, OMFH fluorogenic substrate, fluorescence endpoint. inhibition, % at 15 µM. actives 0.67% (n = 360,000). AID 602261, 2012;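 active means compounds whose normalised, plate-corrected inhibition of enzyme fluorescence in the single-dose primary screen is 50% or more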;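 further: 0% = DMSO with enzyme and 100% = substrate without enzyme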
An asterisk follows results filed as active; u = inconclusive; x = no result shown.

SMILES | M18AAP inhibitor | Rtt109 Vps75 | UCH37 inh | ALR inh | HDAC3 inhib | FAS-TE inh
O=C(Cc1ccccc1)NN=Cc1ccc(OC(=O)/C=C\c2ccco2)cc1 | x | x | 1.0 | x | x | x
O=C(Nc1ccc(SC(F)F)cc1)C1CC(=O)N(Cc2ccccc2)C1 (stereo unspecified) | 10.1 | 13.6 | 6.0 | 94.8* | 2.7 | 7.8
Nc1nonc1C(=O)NN=Cc1cc(Br)ccc1O | x | x | 3.9 | x | x | x
O=C(NNc1ccccc1)C(CCO)C(=O)NNc1ccccc1 | 3.4 | -0.7 | 0.4 | 97.9* | -5.6 | -1.7
Cc1nc(Nc2ccc(S(N)(=O)=O)cc2)sc1C(=O)Nc1ccccc1 | -12.3 | -11.2 | 21.4* | 4.5 | 13.3 | -0.3
Nc1ccccc1Sc1ccc(C(=O)c2ccccc2C(=O)O)cc1[N+](=O)[O-] | 30.1* | 42.8 | 6.1 | 45.7 | 0.2 | -0.1
CCOc1ccccc1N1CCN(C(=O)[C@@H]2CCCN2C2=NS(=O)(=O)c3ccccc32)CC1 | x | 5.0 | 1.8 | 97.1* | -1.9 | -5.2
O=c1[nH]c(-c2ccncc2)nc2ccccc12 | 7.8 | -8.7 | 1.6 | 13.8 | 3.1 | -15.9
CN(CC(=O)O)S(=O)(=O)c1cc(Cl)ccc1Cl | 1.6 | 17.3 | 1.7 | -11.9 | -3.7 | -9.1
c1ccc(-c2noc(CN3CCN(c4ccccc4)CC3)n2)cc1 | 3.0 | -8.2 | 2.0 | 82.0* | 6.6 | 11.4
CCCC(=O)Nc1ccc(Nc2ccccc2)cc1 | 6.0 | -10.9 | 1.3 | 99.2* | 0.2 | -4.4
Cc1cccc(OCC(=O)NN=C2SCC(=O)N2Cc2ccco2)c1 | x | x | 0.1 | x | x | x
c1ccc(CN2CCC(=NNc3nc4ccccc4[nH]3)CC2)cc1 | 27.8 | 7.8 | 0.5 | 99.1* | 1.2 | -20.7
Cc1cc(NC(=O)Nc2cccc(Cl)c2)n(-c2ccccc2)n1 | -6.0 | -5.0 | 1.8 | -7.6 | 2.7 | 3.1
Cc1ccc(-c2cnc(SCCNC(=O)c3ccco3)[nH]2)cc1 | x | 8.6 | 1.5 | 93.6* | 2.3 | -6.0
COc1ccc(-n2c(O)c(/C=N/NS(=O)(=O)c3cccc([N+](=O)[O-])c3)c3ccccc3c2=O)cc1OC | 14.0 | -4.2 | -3.8 | 88.7* | u | -11.5
CC1CCN(c2nc3c(N)ncnc3n2[C@@H]2O[C@H](CO)[C@@H](O)[C@H]2O)CC1 | 1.5 | 1.1 | 0.2 | -7.2 | -6.0 | -5.2
COc1cccc(N2CCN(C(=O)c3ccc(CS(=O)c4ccccc4Cl)o3)CC2)c1 (stereo unspecified) | 7.3 | 1.7 | x | 62.8 | 4.8 | 1.9
CN(C)c1ccc(NC(=O)CN2CCC(NC(=O)C3CCCCC3)CC2)cc1 | 3.8 | 15.2 | 2.3 | 58.5 | -0.6 | -1.1
COc1ccc(C=NNC(=S)Nc2cc(S(=O)(=O)N3CCOCC3)ccc2N2CCOCC2)cc1O | x | x | 3.9 | x | x | x
CCOC(=O)CSc1nnc(-c2ccc(S(=O)(=O)N3CCOCC3)cc2)n1-c1ccccc1 | 2.2 | 2.0 | -0.1 | x | x | -1.3
Cc1ccc(C(=O)Oc2ccc(Br)cc2C(=S)N2CCOCC2)cc1 | 15.8 | -2.5 | 1.8 | x | 10.5 | 18.5
O=C(NN=CC(c1ccccc1)c1ccccc1)c1ccccc1F | x | x | 0.4 | x | x | x
O=C(NN=Cc1cccnc1)C(O)c1ccccc1 (stereo unspecified) | x | x | 0.5 | x | x | x
O=C(NCCCN1CCN(c2ccccc2)CC1)C1CCCN(c2ncnc3c2nc2n3CCCCC2)C1 (stereo unspecified) | 0.6 | 0.4 | 1.0 | 98.8* | -6.6 | 6.9
SMILES | M18AAP inhibitor | Rtt109 Vps75 | UCH37 inh | ALR inh | HDAC3 inhib | FAS-TE inh
O=C(CCCc1c[nH]c2ccccc12)N1CCN(c2ccc(N3CCOCC3)nn2)CC1 | -7.3 | -4.9 | -54.4 | 90.0* | -1.2 | -10.9
C/C(CC(=O)Nc1ccc(N(C)C)cc1)=N\NC(=O)c1cnccn1 | 10.9 | 1.2 | x | 98.8* | 5.3 | -8.3
Cc1c(C(=O)N2CCN(c3ccc([N+](=O)[O-])cc3)CC2)oc2ccccc12 | x | -3.2 | 6.2 | -2.2 | 2.2 | 31.1
COc1cc(C=C2C(=O)C=CC2=O)ccc1O | x | x | x | x | x | -1.7
CCCCCCn1ccc(=N)cc1 | 1.2 | -5.1 | 6.6 | -3.4 | -1.8 | -5.4
CN(C)c1ccc(NC(=O)CN2CCc3ccccc3C2)cc1 | 13.9 | 3.3 | 2.2 | 99.4* | 0.8 | -3.1
Oc1ccccc1C=NNc1nc2ccccc2s1 | x | -5.0 | 4.2 | x | x | 7.0
Cc1cc(C)c2c(N)c(C(=O)NN)sc2n1 | 11.1 | -0.3 | -12.8 | 1.3 | 1.3 | -3.3
CC(=NN1CCCCC1)c1ccccc1O | x | x | 3.4 | x | x | x
CC(=NNC(=O)c1ccccc1F)c1cccc(NC(=O)c2ccc(C)cc2)c1 | x | x | 3.7 | x | x | x
NC(=O)C(=O)NN=Cc1c(F)c(F)c(F)c(F)c1F | x | x | 5.9 | x | x | x
COCc1cc(C)n(CC(=O)NN=Cc2ccc(-c3ccc(Cl)c(C(=O)O)c3)o2)c(=O)c1C#N | x | x | -34.9 | x | x | x
Oc1ccc(/C=N/N2CCOCC2)c(O)c1O | 34.4* | 35.6 | x | 98.5* | -7.2 | -2.5
CON=CC(C(C)=O)C(=O)Nc1ccc(Cl)cc1Cl (stereo unspecified) | x | x | -1.3 | x | x | x
O=C(O)COc1ccccc1C=NNC(=O)CSc1nc2ccccc2c(=O)n1-c1ccccc1 | x | x | 1.3 | x | x | x
O=C(CSc1nc(O)cc(=O)[nH]1)Nc1ccc2c(c1)CCC2 | 8.7 | 0.8 | 12.4 | 98.8* | -1.0 | -3.4
CC(=O)Nc1ccc2c(c1)CCc1ccccc1-2 | -2.5 | -6.0 | 4.7 | -27.6 | 7.1 | 0.4
CCNC(=O)NC(=O)C(C)Sc1ccc2c(c1)OCCO2 (stereo unspecified) | -4.9 | 13.9 | -1.4 | 98.2* | -1.0 | -8.1
CCOC(=O)CS(=O)(=O)c1nc(-c2ccccc2)cc(C(F)(F)F)n1 | -22.6 | -2.3 | 3.5 | 98.4* | -2.0 | 27.0
CC1(C)Cc2ccccc2C(C(=NNc2cccc(Cl)c2)C(N)=O)=N1 | x | x | 0.8 | x | x | x
Cc1ccc(Nc2nnc(SCC(=O)NC(Cc3c[nH]c4ccccc34)C(=O)O)s2)cc1 (stereo unspecified) | 3.1 | 16.1 | 2.4 | 93.9* | 12.5 | -5.7
COc1ccccc1N1CCN(/N=C/c2cccc(O)c2)CC1 | -7.8 | 2.9 | x | 51.5 | -3.3 | -3.0
NC(=O)SCC(=O)Nc1ccc(Cl)cc1 | 24.8 | -2.5 | 1.3 | 99.2* | u | -187.3
OCCNc1cc(-n2nc(-c3ccccc3)cc2-c2ccccc2)ncn1 | 0.1 | 0.1 | 2.8 | 96.5* | -7.1 | -0.1
CCCCn1c(/C=C/c2ccco2)nc2ccccc21 | -3.5 | -0.7 | -49.2 | x | -0.7 | -7.4
O=C(CCC(=O)N1CCOc2ccccc21)N1CCN(c2ccccc2)CC1 | 1.4 | 3.0 | 3.3 | 98.2* | 3.0 | -1.2
CC1CCC2(CC1)SCC(=O)N2c1ccc(F)cc1 (stereo unspecified) | 1.1 | -2.0 | 5.5 | 98.8* | 3.3 | 0.6
O=S(=O)(Nc1ccc2c(c1)OCO2)c1ccc(F)c(F)c1 | x | 0.8 | 0.9 | 88.4* | 5.4 | 1.4
COc1cc(C(C)=NNC(=O)CN2CCN(S(=O)(=O)c3ccc(C)cc3)CC2)ccc1O | x | x | 2.4 | x | x | x
CC1(C(=O)NS(=O)(=O)c2ccc(C#N)cc2)CCN1C(=O)c1cccc(F)c1 (stereo unspecified) | x | x | x | x | x | -3.4
